From ChEMBL document CHEMBL2176968, “Identification of less lipophilic riminophenazine derivatives for the treatment of drug-resistant tuberculosis” (J Med Chem, 2012)
In brackets after ≈: the same amount, converted by molar mass.

How the values were obtained:
[1] = Selectivity index, ratio of IC50 for african green monkey Vero cells to MIC for Mycobacterium tuberculosis H37Rv ATCC 27294; format: functional
Mus musculus = experiment: Acute toxicity in mouse assessed as survival at 500 mg/kg, po measured for 7 days; format: organism-based; design: dose 500 mg/kg, route oral; conditions: in vivo, 168 h
Procedure, shortened: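 Mice given one oral dose of 500 mg/kg, then observed for 7 days. The number of surviving mice was recorded.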

Vero = experiment: Cytotoxicity against african green monkey Vero cells after 48 hrs by MTT assay; format: cell-based; conditions: Chlorocebus sabaeus
Procedure, shortened: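 Vero cells were exposed to compound. The IC50 was taken as the concentration inhibiting 50% of growth relative to an untreated control.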

[2] = system: Mycobacterium tuberculosis; experiment: Antimycobacterial activity against Mycobacterium tuberculosis H37Rv ATCC 27294 after 7 days by microplate Alamar blue assay; format: functional; conditions: H37Rv ATCC 27294, 168 h
Procedure, shortened: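 Run in 96-well plates against M. tuberculosis H37Rv using the Alamar Blue read-out. The MIC was taken as the lowest concentration giving >90% growth inhibition.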

[3] = AUC (0 to 24 hrs) in BALB/c mouse at 20 mg/kg, po; format: ADME, organism-based; design: time < 24 hr, dose 20 mg/kg, route oral; conditions: plasma
[4] = Half life in BALB/c mouse at 20 mg/kg, po; format: ADME, organism-based; design: dose 20 mg/kg, route oral; conditions: in vivo
[5] = Cmax in BALB/c mouse at 20 mg/kg, po; format: ADME, organism-based; design: dose 20 mg/kg, route oral; conditions: in vivo
[6] = Octanol-water partition coefficient, log P of the compound; format: physicochemical
[7] = Aqueous solubility of the compound in 100 ml buffer solution at pH 1.0; format: physicochemical
Procedure, shortened: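 Solubility was measured in pH 1 buffer and reported in g/100 mL.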

[8] = Acute toxicity in mouse; format: organism-based; conditions: in vivo

## COc1ncccc1Nc1cc2nc3ccccc3n(-c3ccc(Br)cc3)c-2c/c1=N\C1CCOCC1
[1]
  Selectivity Index: 3200
Mus musculus
  Activity: Non-toxic
Vero
  IC50: > 64 µg/mL
[2]
  MIC: 0.02 µg/mL (≈ 0.0359 µM)

## COc1ncccc1Nc1cc2nc3ccccc3n(-c3ccc(Br)cc3)c-2c/c1=N\C1CCC(OC)CC1 (configuration not stated)
[1]
  Selectivity Index: 2065
Mus musculus
  Activity: Non-toxic
Vero
  IC50: > 64 µg/mL
[2]
  MIC: 0.031 µg/mL (≈ 0.053 µM)

## COC1CCC(/N=c2\cc3n(-c4ccc(Br)cc4)c4ccccc4nc-3cc2Nc2cccnc2C)CC1 (configuration not stated)
[1]
  Selectivity Index: 2788
Mus musculus
  Activity: Toxic
Vero
  IC50: 41.8 µg/mL (≈ 73.6 µM)
[2]
  MIC: 0.015 µg/mL (≈ 0.0264 µM)

## COc1ncccc1Nc1cc2nc3ccccc3n(-c3ccc(OC(F)(F)F)cc3)c-2c/c1=N\C1CCC(OC)CC1 (configuration not stated)
[3]
  AUC(0-t) at 24 h: 24100 ng·h/mL
[4]
  half-life: 41.2 h
[5]
  Cmax: 1300 ng/mL
[6]
  logP: 4.52
[1]
  Selectivity Index: 4000
Mus musculus
  Activity: Non-toxic
Vero
  IC50: > 64 µg/mL
[2]
  MIC: 0.016 µg/mL (≈ 0.0271 µM)

## COc1ncccc1Nc1cc2nc3ccccc3n(-c3ccc(Cl)cc3)c-2c/c1=N\C1CCOCC1
[3]
  AUC(0-t) at 24 h: 33100 ng·h/mL
[4]
  half-life: 6.62 h
[5]
  Cmax: 2010 ng/mL
[6]
  logP: 4.15
[1]
  Selectivity Index: 4000
Mus musculus
  Activity: Non-toxic
Vero
  IC50: > 64 µg/mL
[2]
  MIC: 0.016 µg/mL (≈ 0.0312 µM)

## COc1ncccc1Nc1cc2nc3ccccc3n(-c3ccc(Cl)cc3)c-2c/c1=N\C1CCC(OC)CC1 (configuration not stated)
[3]
  AUC(0-t) at 24 h: 43900 ng·h/mL
[4]
  half-life: 7 h
[5]
  Cmax: 3010 ng/mL
[6]
  logP: 3.74
[1]
  Selectivity Index: 4000
Mus musculus
  Activity: Non-toxic
Vero
  IC50: > 64 µg/mL
[2]
  MIC: 0.016 µg/mL (≈ 0.0296 µM)

## COC1CCC(/N=c2\cc3n(-c4ccc(Cl)cc4)c4ccccc4nc-3cc2Nc2cccnc2C)CC1 (configuration not stated)
[1]
  Selectivity Index: 3195
Mus musculus
  Activity: Toxic
Vero
  IC50: 35.1 µg/mL (≈ 67.1 µM)
[2]
  MIC: 0.011 µg/mL (≈ 0.021 µM)

## COC1CCC(/N=c2\cc3n(-c4ccc(Cl)cc4)c4ccccc4nc-3cc2Nc2ccc(C)nc2)CC1 (configuration not stated)
[3]
  AUC(0-t) at 24 h: 22100 ng·h/mL
[4]
  half-life: 16.1 h
[5]
  Cmax: 1560 ng/mL
[6]
  logP: 4.11
[1]
  Selectivity Index: 3180
Mus musculus
  Activity: Non-toxic
Vero
  IC50: 50.9 µg/mL (≈ 97.1 µM)
[2]
  MIC: 0.016 µg/mL (≈ 0.0305 µM)

## COc1ncccc1Nc1cc2nc3ccccc3n(-c3ccc(F)cc3)c-2c/c1=N\C(C)C
[3]
  AUC(0-t) at 24 h: 52400 ng·h/mL
[7]
  solubility: 0.7 g
[4]
  half-life: 17.5 h
[5]
  Cmax: 3020 ng/mL
[6]
  logP: 4.07
[1]
  Selectivity Index: 2133
Mus musculus
  Activity: Non-toxic
Vero
  IC50: > 64 µg/mL
[2]
  MIC: 0.03 µg/mL (≈ 0.0661 µM)

## COc1ncccc1Nc1cc2nc3ccccc3n(-c3ccc(F)cc3)c-2c/c1=N\C1CCC(OC)CC1 (configuration not stated)
[3]
  AUC(0-t) at 24 h: 45400 ng·h/mL
[4]
  half-life: 7.9 h
[5]
  Cmax: 3650 ng/mL
[6]
  logP: 4.82
[1]
  Selectivity Index: 4000
Mus musculus
  Activity: Non-toxic
Vero
  IC50: > 64 µg/mL
[2]
  MIC: 0.016 µg/mL (≈ 0.0306 µM)

## Cc1ncccc1Nc1cc2nc3ccccc3n(-c3ccc(F)cc3)c-2c/c1=N\C1CCOCC1
[1]
  Selectivity Index: 2462
Mus musculus
  Activity: Toxic
Vero
  IC50: > 64 µg/mL
[2]
  MIC: 0.026 µg/mL (≈ 0.0542 µM)

## COC1CCC(/N=c2\cc3n(-c4ccc(F)cc4)c4ccccc4nc-3cc2Nc2cccnc2C)CC1 (configuration not stated)
[1]
  Selectivity Index: 3368
Mus musculus
  Activity: Toxic
Vero
  IC50: > 64 µg/mL
[2]
  MIC: 0.019 µg/mL (≈ 0.0374 µM)

## COc1ncccc1Nc1cc2nc3ccccc3n(-c3ccc(C(F)(F)F)cc3)c-2c/c1=N\C(C)C
[1]
  Selectivity Index: 2207
Mus musculus
  Activity: Non-toxic
Vero
  IC50: > 64 µg/mL
[2]
  MIC: 0.029 µg/mL (≈ 0.0576 µM)

## COc1ncccc1Nc1cc2nc3ccccc3n(-c3ccc(C(F)(F)F)cc3)c-2c/c1=N\C1CCOCC1
[1]
  Selectivity Index: 4000
Mus musculus
  Activity: Non-toxic
Vero
  IC50: > 64 µg/mL
[2]
  MIC: 0.016 µg/mL (≈ 0.0293 µM)

## COc1ncccc1Nc1cc2nc3ccccc3n(-c3ccc(C(F)(F)F)cc3)c-2c/c1=N\C1CCC(OC)CC1 (configuration not stated)
[1]
  Selectivity Index: 4000
Mus musculus
  Activity: Non-toxic
Vero
  IC50: > 64 µg/mL
[2]
  MIC: 0.016 µg/mL (≈ 0.0279 µM)

## Cc1ncccc1Nc1cc2nc3ccccc3n(-c3ccc(C(F)(F)F)cc3)c-2c/c1=N\C1CCOCC1
[1]
  Selectivity Index: 5818
Mus musculus
  Activity: Toxic
Vero
  IC50: > 64 µg/mL
[2]
  MIC: 0.011 µg/mL (≈ 0.0208 µM)

## CC(C)/N=c1\cc2n(-c3ccc(Cl)cc3)c3ccccc3nc-2cc1Nc1cccnc1
[8]
  LD50: 422 mg/kg
[1]
  Selectivity Index: 273
Vero
  IC50: 8.2 µg/mL (≈ 18.6 µM)
[2]
  MIC: 0.03 µg/mL (≈ 0.0682 µM)

## CC(C)/N=c1\cc2n(-c3ccccc3)c3ccccc3nc-2cc1Nc1cccnc1
[1]
  Selectivity Index: 66
Vero
  IC50: 3.93 µg/mL (≈ 9.69 µM)
[2]
  MIC: 0.06 µg/mL (≈ 0.148 µM)

## Cc1ccc(-n2c3c/c(=N\C(C)C)c(Nc4cccnc4)cc-3nc3ccccc32)cc1
[1]
  Selectivity Index: 45
Vero
  IC50: 2.71 µg/mL (≈ 6.46 µM)
[2]
  MIC: 0.06 µg/mL (≈ 0.143 µM)

## CSc1ccc(-n2c3c/c(=N\C(C)C)c(Nc4cccnc4)cc-3nc3ccccc32)cc1
[1]
  Selectivity Index: 37
Vero
  IC50: 1.83 µg/mL (≈ 4.05 µM)
[2]
  MIC: 0.05 µg/mL (≈ 0.111 µM)

## CC(C)/N=c1\cc2n(-c3ccc(F)cc3)c3ccccc3nc-2cc1Nc1cccnc1
[1]
  Selectivity Index: 208
Vero
  IC50: 6.25 µg/mL (≈ 14.8 µM)
[2]
  MIC: 0.03 µg/mL (≈ 0.0708 µM)

## CC(C)/N=c1\cc2n(-c3ccc(C(F)(F)F)cc3)c3ccccc3nc-2cc1Nc1cccnc1
[1]
  Selectivity Index: 655
Vero
  IC50: 19.7 µg/mL (≈ 41.5 µM)
[2]
  MIC: 0.03 µg/mL (≈ 0.0634 µM)

## CC(C)/N=c1\cc2n(-c3ccc(OC(F)(F)F)cc3)c3ccccc3nc-2cc1Nc1cccnc1
[1]
  Selectivity Index: 164
Vero
  IC50: 4.93 µg/mL (≈ 10.1 µM)
[2]
  MIC: 0.03 µg/mL (≈ 0.0613 µM)

## CC(C)/N=c1\cc2n(-c3ccc(Br)cc3)c3ccccc3nc-2cc1Nc1cccnc1
[1]
  Selectivity Index: 115
Vero
  IC50: 2.3 µg/mL (≈ 4.75 µM)
[2]
  MIC: 0.02 µg/mL (≈ 0.0413 µM)

## CC(C)/N=c1\cc2n(-c3ccc(Cl)cc3)c3ccccc3nc-2cc1Nc1ccc(Cl)cc1 [CLOFAZIMINE]
[8]
  LD50: > 3000 mg/kg
[3]
  AUC(0-t) at 24 h: 6960 ng·h/mL
[4]
  half-life: 29.7 h
[5]
  Cmax: 380 ng/mL
[6]
  logP: 5.34
[1]
  Selectivity Index: 572
Vero
  IC50: 68.6 µg/mL (≈ 145 µM)
[2]
  MIC: 0.12 µg/mL (≈ 0.253 µM)
